Test results from ChEMBL document CHEMBL1125823, “2-Phenylindole-linked [2-(aminoalkyl)pyridine]dichloroplatinum(II): complexes with a selective action on estrogen receptor positive mammary tumors” (1991).

Key:
MCF7 [1] = test: Effect on Estrogen receptor positive MCF-7 human breast cancer cell proliferation at 1x10E-6M (control = 25.4+/-3.1); format: functional
How it was run: (§1)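 MCF-7 cells were kept in MEM with 5% charcoal-treated newborn calf serum and phenol red for 2 weeks, then about 2×10^4 cells were plated per well. Compounds in 0.1% DMF were added 2 days later and renewed on day 4; DMF alone served as control. Coulter cell counts were taken on day 5; mean of six dishes ± SD; % T/C.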

MCF7 [2] = test: Effect on Estrogen receptor positive MCF-7 human breast cancer cell proliferation at 5x10E-6M (control = 25.4+/-3.1); format: functional; how it was run: as §1
MCF7 [3] = test: Effect on [3H]thymidine incorporation into estrogen receptor positive MCF-7 human breast cancer cells at 1*10^-6 M (control = 10.6+/-1.9); format: functional
How it was run: (§2)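 MCF-7 cells were grown in MEM with charcoal-treated 5% newborn calf serum and phenol red, then treated with compounds in 0.1% DMF (renewed on day 4) alongside DMF controls. They were labeled 3 days later with 1 µCi [³H]thymidine per well for 2 h, and incorporated radioactivity per dish was measured; mean of six dishes ± SD; % T/C.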

MCF7 [4] = test: Effect on [3H]thymidine incorporation into estrogen receptor positive MCF-7 human breast cancer cells at 5*10e-6 M (control = 10.6+/-1.9); format: functional
How it was run: (§3)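 MCF-7 cells in improved MEM with glutamine, gentamycin and 5% newborn calf serum, switched to charcoal-treated serum two weeks ahead; phenol red present; 37 °C, 5% CO2. About 2×10^4 cells plated per well; compound in 0.1% DMF added 2 days later, renewed on day 4; labelled 3 days later with 1 μCi [3H]thymidine per well for 2 h; cpm/dish, mean of six dishes ± SD.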

[5] = molecular target: T1, Estrogen receptor (Mus musculus) (UniProt O08537+P19785); test: Percent inhibition of estrone stimulated uterotrophic effect in mice at 15 ug; format: functional
How it was run: (§4)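 Immature mice given test compound per animal sc on three consecutive days together with 0.4 μg estrone/animal/day. Killed 24 h after last injection; uteri fixed in Bouin, dried 100 °C 24 h and weighed. Inhibition = 100 − [(W_S,T − W_V)/(W_S − W_V) × 100] using relative uterus weights; 6-10 animals; Wilcoxon-Mann-Whitney U test.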

[6] = molecular target: T1, Estrogen receptor (Mus musculus); test: Percent inhibition of estrone stimulated uterotrophic effect in mice at 150 ug; format: functional; how it was run: as §4
[7] = molecular target: T1, Estrogen receptor (Mus musculus); test: Uterotrophic effect in mice as relative uterine weight(mg) at 15 ug (control = […]+/-1.7); format: functional, tissue-based
[8] = molecular target: T1, Estrogen receptor (Mus musculus); test: Uterotrophic effect in mice as relative uterine weight(mg) at 150 ug (control = […]+/-1.7); format: functional, tissue-based
MCF7 [9] = test: Effect on Estrogen receptor positive MCF-7 human breast cancer cell proliferation at 1x10E-6M; format: functional; how it was run: as §1
MCF7 [10] = test: Effect on Estrogen receptor positive MCF-7 human breast cancer cell proliferation at 5x10E-6M; format: functional; how it was run: as §1
[11] = molecular target: T1, Estrogen receptor (Mus musculus); test: Anti-uterotrophic effect in mice as relative uterine weight(mg) at 15 ug; format: functional
How it was run: (§5)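 Immature mice received the compound sc per animal on three consecutive days, alone or with 0.4 µg estrone per animal per day. Uteri were taken 24 h after the last injection, Bouin-fixed, dried at 100 °C for 24 h and weighed. Relative uterus weight = dry weight (mg)/body weight (g) × 100; mean of 6-10 animals ± SD; Mann-Whitney U test.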

[12] = molecular target: T1, Estrogen receptor (Mus musculus); test: Anti-uterotrophic effect in mice as relative uterine weight(mg) at 150 ug; format: functional; how it was run: as §5
MCF7 [13] = test: Effect on [3H]thymidine incorporation into estrogen receptor positive MCF-7 human breast cancer cells at 1x10E-6M; format: functional; how it was run: as §2
MCF7 [14] = test: Effect on [3H]thymidine incorporation into estrogen receptor positive MCF-7 human breast cancer cells at 5x10E-6M; format: functional; how it was run: as §3
MCF7 [15] = test: Effect on Estrogen receptor positive MCF-7 human breast cancer cell proliferation at 5x10E-6M (control = 24.4+/-3.8); format: functional; how it was run: as §1
MCF7 [16] = test: Effect on [3H]thymidine incorporation into estrogen receptor positive MCF-7 human breast cancer cells at 1*10^-6 M (control = 10.2+/-1.4); format: functional; how it was run: as §2
MCF7 [17] = test: Effect on [3H]thymidine incorporation into estrogen receptor positive MCF-7 human breast cancer cells at 5*10e-6 M (control = 10.2+/-1.4); format: functional; how it was run: as §3
MCF7 [18] = test: Effect on Estrogen receptor positive MCF-7 human breast cancer cell proliferation at 1x10E-6M (control = 24.4+/-3.8); format: functional; how it was run: as §1
[19] = molecular target: T1, Estrogen receptor (Mus musculus); test: Anti-uterotrophic effect in hormone-dependent transplant MXT bearing mice as relative uterine weight in treated and control mice at 12.5 mg (control=100+/-24); format: functional
Mus musculus [20] = organism: Mus musculus; test: Anti-tumor activity in hormone-dependent transplant MXT mammary tumor bearing mice at 12.5 mg (control=197+/-130); format: functional
Mus musculus [21] = organism: Mus musculus; test: Relative tumor weight in treated compared to control mice bearing hormone-dependent transplanted MXT mammary tumors at 12.5 mg

T1 sequence (O08537 whole entry, looked up): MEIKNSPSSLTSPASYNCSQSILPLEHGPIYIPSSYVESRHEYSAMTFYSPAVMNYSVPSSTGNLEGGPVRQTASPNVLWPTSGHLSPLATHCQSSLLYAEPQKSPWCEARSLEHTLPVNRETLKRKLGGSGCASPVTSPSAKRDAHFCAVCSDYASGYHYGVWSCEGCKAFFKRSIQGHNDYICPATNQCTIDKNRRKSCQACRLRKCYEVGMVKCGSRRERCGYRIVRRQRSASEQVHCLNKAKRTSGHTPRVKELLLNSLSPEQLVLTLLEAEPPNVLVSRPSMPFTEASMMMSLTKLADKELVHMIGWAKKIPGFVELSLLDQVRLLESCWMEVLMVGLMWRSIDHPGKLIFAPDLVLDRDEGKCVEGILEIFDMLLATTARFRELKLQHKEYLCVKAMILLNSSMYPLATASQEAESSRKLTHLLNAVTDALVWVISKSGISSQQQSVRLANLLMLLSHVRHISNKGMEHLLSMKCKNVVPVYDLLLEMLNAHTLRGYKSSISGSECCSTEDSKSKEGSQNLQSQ
T1 sequence (P19785 whole entry, looked up): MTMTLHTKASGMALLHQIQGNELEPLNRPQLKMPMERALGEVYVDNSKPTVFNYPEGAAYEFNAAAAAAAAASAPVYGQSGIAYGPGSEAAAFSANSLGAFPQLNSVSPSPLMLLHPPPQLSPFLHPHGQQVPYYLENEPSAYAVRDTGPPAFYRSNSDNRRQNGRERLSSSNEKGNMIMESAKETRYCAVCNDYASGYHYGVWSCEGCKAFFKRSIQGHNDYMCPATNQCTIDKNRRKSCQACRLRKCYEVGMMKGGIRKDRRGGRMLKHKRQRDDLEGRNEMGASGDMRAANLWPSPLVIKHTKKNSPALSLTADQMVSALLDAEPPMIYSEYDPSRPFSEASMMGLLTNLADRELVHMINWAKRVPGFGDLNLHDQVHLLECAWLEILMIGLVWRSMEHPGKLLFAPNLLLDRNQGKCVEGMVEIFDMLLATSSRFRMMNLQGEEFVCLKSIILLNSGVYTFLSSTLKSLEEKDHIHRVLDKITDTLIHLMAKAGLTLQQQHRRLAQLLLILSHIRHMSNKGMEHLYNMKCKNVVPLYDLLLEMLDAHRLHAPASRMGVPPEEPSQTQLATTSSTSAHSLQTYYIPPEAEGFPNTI

Row | Compound | inhibition [5] | inhibition [6] | Relative uterus weight [7] | Relative uterus weight [8] | T/C (MCF7 [9]) | T/C (MCF7 [10]) | Relative uterus weight [11] | Relative uterus weight [12] | T/C (MCF7 [13]) | T/C (MCF7 [14]) | further results
1 | CCC(NCCCCCCn1c(-c2ccc(O)cc2)c(C)c2cc(O)ccc21)c1ccccn1 (stereo unspecified) | 42% | 51% | 14.7 mg | 26 mg | 77% | 54% | 32.8 mg | 30.5 mg | 99% | 79% | Cell no/dish (MCF7 [1]): 195000; Cell no/dish (MCF7 [2]): 137000; Activity (MCF7 [3]): 10500; Activity (MCF7 [4]): 8400
2 | Cc1c(-c2ccc(O)cc2)n(CCCCCCNC(C)c2ccccn2)c2ccc(O)cc12 (stereo unspecified) | 39% | 77% | 14.6 mg | 20.2 mg | 52% | 39% | 34.2 mg | 22.4 mg | 46% | 12% | Cell no/dish (MCF7 [15]): 95000; Activity (MCF7 [16]): 4600; Activity (MCF7 [17]): 1200; Cell no/dish (MCF7 [18]): 126000; T/C [19]: 96%; Tumor weight (Mus musculus [20]): 148 mg; T/C (Mus musculus [21]): 75%
